This note sets out measurements from ChEMBL document CHEMBL1123465, “Buspirone analogues. 2. Structure-activity relationships of aromatic imide derivatives” (J Med Chem, 1986).

Each structure is given as a SMILES string. The source made the active and inactive calls. No cut-off for these calls is given here. A value given as a limit tells only on which side of the number the result lay.

The test system of assay [1] is Rattus norvegicus. Description: Effective oral dose that conditioned avoidance response in rat. Format: functional. The essentials:
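On day 10, trained rats (groups of 5-10) were given drug or vehicle by oral gavage and tested at the time of maximal activity. Responses over 30 min (11 trials at 3-min intervals) were pooled across dose levels to calculate the dose suppressing avoidance in 50% of animals (ED50).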

For assay [2], the system named is Rattus norvegicus. The assay is described as follows: Effective oral dose that produce reversal of trifluoperazine-induced catalepsy in rat. It counts as functional.
Assay [3] relates to Rattus norvegicus. Description: Inhibition of dorsal raphe neuron firing when given iv. It counts as functional.
The species named for assay [4] is Rattus norvegicus. Description: Maximum effective dose that causes vogel anticonflict effect when given through oral route. Format: functional. As to conditions: read-out: MED. The essentials: (§1)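 Reverse day-night cycled rats were water deprived 24 h, bottle trained for 15 min, then deprived a further 23.5 h. Compound was given orally before testing, and licks were counted, with brief grid shocks after a set lick number. Activity meant more licking than controls (Student's t test, p < 0.05). Maximum dose examined was 20 mg/kg.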

Assay [5] deals with Rattus norvegicus. The assay is described as follows: Induction of serotonin syndrome when given po.
The target in another assay is D(2) dopamine receptor (Rattus norvegicus, UniProt P61169). Description: Binding affinity at Dopamine receptor D2 in rat corpus striatum by displacing [3H]-spiperone. Format: tissue-based. The method in brief: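 Washed membranes from male Sprague-Dawley rat corpora striata were preincubated 10 min at 37 °C in Hepes-KOH pH 7.4 buffer with NaCl, KCl, CaCl2, MgCl2, ascorbic acid and 10 μM pargyline. 20-50 μg protein was incubated with 100 pM [3H]spiperone for 15 min at 37 °C, in duplicate. Nonspecific binding was defined with 10 μM D-(+)-butaclamol. IC50 came from log-probit linear regression over 3-5 concentrations.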
D(2) dopamine receptor, sequence (P61169 whole entry): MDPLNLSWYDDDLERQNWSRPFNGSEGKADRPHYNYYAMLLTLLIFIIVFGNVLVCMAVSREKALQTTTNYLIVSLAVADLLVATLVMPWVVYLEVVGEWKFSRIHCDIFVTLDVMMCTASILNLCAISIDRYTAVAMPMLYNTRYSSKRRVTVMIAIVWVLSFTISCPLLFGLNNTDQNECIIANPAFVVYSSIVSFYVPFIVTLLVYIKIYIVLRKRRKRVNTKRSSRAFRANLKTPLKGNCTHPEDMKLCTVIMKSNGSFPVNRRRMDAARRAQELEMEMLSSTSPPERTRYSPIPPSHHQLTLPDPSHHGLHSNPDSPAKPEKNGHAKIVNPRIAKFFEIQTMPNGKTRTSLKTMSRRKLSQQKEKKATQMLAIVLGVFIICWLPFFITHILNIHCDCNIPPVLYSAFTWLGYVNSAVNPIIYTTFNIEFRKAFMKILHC

The species entered for assay [6] is Rattus norvegicus. The assay is described as follows: Maximum effective dose that causes vogel anticonflict effect when given through oral route; IA=Inactive. It counts as functional, organism-based. The essentials: as §1
The species entered for assay [7] is Rattus norvegicus. Description: Inhibition of induced serotonin syndrome; IA=Inactive. Format: functional, organism-based.
The species entered for assay [8] is Rattus norvegicus. The assay is described as follows: Inhibition of dorsal raphe neuron firing. It counts as functional.

Consider `CC1(C)CC(=O)N(CCCCN2CCN(c3ncccn3)CC2)C(=O)C1.Cl` [GEPIRONE HYDROCHLORIDE], for which the ED50 amounted to 53 mg/kg in the assay on Rattus norvegicus [1], 6.5 mg/kg in the assay on Rattus norvegicus [2], 0.025 mg/kg in the assay on Rattus norvegicus [3] and 17.1 mg/kg with Rattus norvegicus [5]. Further, the minimal effective dose in the assay listed under Rattus norvegicus [4] was 1 mg/kg.
The compound `CC1(c2ccc(F)cc2)CC(=O)N(CCN2CCN(c3ncccn3)CC2)C1=O` (stereo not given) had an IC50 at D(2) dopamine receptor greater than 1000 nM. Moreover, the ED50 is greater than 100 mg/kg in the assay with Rattus norvegicus [1] and greater than 20 mg/kg in the assay on Rattus norvegicus [2].
As to `O=C1c2cc(Cl)c(Cl)cc2C(=O)N1CCCCN1CCN(c2ncccn2)CC1`, the IC50 on D(2) dopamine receptor is greater than 1000 nM. In the assay with Rattus norvegicus [1], the ED50 is greater than 100 mg/kg.
Compound `O=C1c2ccccc2C(=O)N1CCCCN1CCN(c2ncccn2)CC1` gave an IC50 on D(2) dopamine receptor greater than 1000 nM. Moreover, the values for the ED50 in the assay on Rattus norvegicus [1] and with Rattus norvegicus [2] were 65 mg/kg and 20 mg/kg, respectively. Moreover, the MED result in the assay listed under Rattus norvegicus [6] is “inactive”.
`O=C1CC(c2ccccc2)(c2ccccc2)C(=O)N1CCCCN1CCN(c2nsc3ccccc23)CC1` gave an IC50 on D(2) dopamine receptor of 230 nM. In addition, the ED50 is greater than 100 mg/kg in the assay on Rattus norvegicus [1] and greater than 20 mg/kg in the assay on Rattus norvegicus [2].
As for `O=C1CC(c2ccccc2)(c2ccccc2)C(=O)N1CCCCN1CCN(c2ncccn2)CC1`, the IC50 on D(2) dopamine receptor was greater than 1000 nM. Also, the ED50 is greater than 100 mg/kg in the assay with Rattus norvegicus [1] and greater than 20 mg/kg in the assay with Rattus norvegicus [2]. Further, the minimal effective dose in the assay listed under Rattus norvegicus [4] worked out at 10 mg/kg.
On D(2) dopamine receptor, `CC1(c2ccc(F)cc2)CC(=O)N(CCCN2CCN(c3ncccn3)CC2)C1=O` (stereo not given) yielded an IC50 greater than 1000 nM. The ED50 in the assay with Rattus norvegicus [1] is greater than 100 mg/kg; with Rattus norvegicus [2], greater than 20 mg/kg.
On D(2) dopamine receptor, `CSc1nc(N2CCN(CCCCN3C(=O)c4ccccc4C3=O)CC2)ncc1F.Cl` yielded an IC50 greater than 1000 nM. Also, the figures for the ED50 in the assay with Rattus norvegicus [1] and with Rattus norvegicus [2] were greater than 100 mg/kg and greater than 20 mg/kg, respectively.
Turning to `Cl.O=C1C2CC=CCC2C(=O)N1CCCCN1CCN(c2ncccn2)CC1` (stereo not given), the IC50 on D(2) dopamine receptor was greater than 1000 nM. In addition, the ED50 with Rattus norvegicus [1] is greater than 100 mg/kg.
Take `O=C1c2c(Cl)c(Cl)c(Cl)c(Cl)c2C(=O)N1CCCCN1CCN(c2ncccn2)CC1`: on D(2) dopamine receptor, the IC50 was greater than 1000 nM. For the same compound, the ED50 in the assay with Rattus norvegicus [1] was greater than 100 mg/kg; in the assay on Rattus norvegicus [2], greater than 20 mg/kg.
For the compound `O=C1c2ccc([N+](=O)[O-])cc2C(=O)N1CCCCN1CCN(c2ncccn2)CC1`, the IC50 on D(2) dopamine receptor is greater than 1000 nM. The ED50 in the assay on Rattus norvegicus [1] was 75 mg/kg; with Rattus norvegicus [2] it was greater than 20 mg/kg.
As for `CC1(c2ccc(F)cc2)CC(=O)N(CCCCN2CCN(c3ncccc3C#N)CC2)C1=O` (stereo not given), the IC50 on D(2) dopamine receptor came to 710 nM. The results for the ED50 in the assay on Rattus norvegicus [1] and in the assay with Rattus norvegicus [2] were 100 mg/kg and 20 mg/kg, respectively. Besides, the MED result in the assay filed under Rattus norvegicus [6] was “inactive”.
Take `Cl.O=C1CC2(CCCC2)CC(=O)N1CCCCN1CCN(c2ncccn2)CC1` [BUSPIRONE HYDROCHLORIDE]: the ED50 result in the assay filed under Rattus norvegicus [7] was “inactive”. The ED50 in the assay with Rattus norvegicus [2] was found to be 3.6 mg/kg; in the assay listed under Rattus norvegicus [8], 0.01 mg/kg. Moreover, the minimal effective dose in the assay listed under Rattus norvegicus [4] stood at 1 mg/kg.
The compound `CC1(c2ccccc2)CC(=O)N(CCCCN2CCN(c3ncccn3)CC2)C1=O.Cl` (stereo not given) showed an IC50 at D(2) dopamine receptor greater than 1000 nM. Moreover, the 50% effect level in the assay on Rattus norvegicus [1] (ED50) was put at a dose of 60 mg/kg.
`Cl.N#Cc1cccnc1N1CCN(CCCCN2C(=O)c3ccc([N+](=O)[O-])cc3C2=O)CC1` gave an IC50 on D(2) dopamine receptor greater than 1000 nM. The ED50 in the assay with Rattus norvegicus [1] was 78 mg/kg; in the assay with Rattus norvegicus [2], greater than 20 mg/kg.
For `Cc1ccc(S(=O)(=O)O)cc1.O=C1CC2(CCCc3ccccc32)C(=O)N1CCCCN1CCN(c2nsc3ccccc23)CC1` (stereo not given), the ED50 in the assay with Rattus norvegicus [1] is greater than 100 mg/kg; in the assay on Rattus norvegicus [2], greater than 20 mg/kg.
With `Cl.O=C1CC2(CCc3ccccc32)C(=O)N1CCCCN1CCN(c2ncccn2)CC1` (stereo not given), on D(2) dopamine receptor, the IC50 is 1300 nM. Also, the ED50 in the assay with Rattus norvegicus [1] is 54 mg/kg; in the assay with Rattus norvegicus [2], 11.5 mg/kg. The MED entry in the assay filed under Rattus norvegicus [6] was “inactive”.
As to `Cl.O=C1CC2(CCc3ccccc3C2)C(=O)N1CCCCN1CCN(c2ncccn2)CC1` (stereo not given), on D(2) dopamine receptor, the IC50 was 540 nM. Besides, the ED50 was 58 mg/kg in the assay on Rattus norvegicus [1] and 13 mg/kg in the assay on Rattus norvegicus [2]. In addition, the minimal effective dose in the assay listed under Rattus norvegicus [4] was 5 mg/kg.
`N#Cc1cccnc1N1CCN(CCCCN2C(=O)CC(c3ccccc3)(c3ccccc3)C2=O)CC1`: on D(2) dopamine receptor, the IC50 is greater than 1000 nM. For the same compound, the ED50 in the assay with Rattus norvegicus [1] was greater than 100 mg/kg; with Rattus norvegicus [2] it was greater than 20 mg/kg.
The compound `Cl.O=C1CC2(CCCc3ccccc32)C(=O)N1CCCCN1CCN(c2ncccn2)CC1` (stereo not given) returned an IC50 at D(2) dopamine receptor greater than 1000 nM. Further, the ED50 with Rattus norvegicus [1] was 50 mg/kg; in the assay on Rattus norvegicus [2] it was greater than 20 mg/kg. In the assay filed under Rattus norvegicus [6], the MED entry is “inactive”.
On D(2) dopamine receptor, `CC1(c2ccc(F)cc2)CC(=O)N(CCCCN2CCN(c3ncccn3)CC2)C1=O` (stereo not given) registered an IC50 greater than 1000 nM. For the same compound, the results for the ED50 in the assay with Rattus norvegicus [1] and with Rattus norvegicus [2] were 56 mg/kg and 11 mg/kg, respectively. Also, the MED result in the assay listed under Rattus norvegicus [6] is “inactive”.
Take `CC1(c2ccc(F)cc2)CC(=O)N(CCCCN2CCN(c3nsc4ccccc34)CC2)C1=O` (stereo not given): the IC50 on D(2) dopamine receptor was 120 nM. Further, the ED50 in the assay with Rattus norvegicus [1] was 100 mg/kg; in the assay on Rattus norvegicus [2], greater than 20 mg/kg.
The compound `Cl.N#Cc1cccnc1N1CCN(CCCCN2C(=O)CC3(CCCc4ccccc43)C2=O)CC1` (stereo not given) yielded an IC50 at D(2) dopamine receptor of 310 nM. Besides, the figures for the ED50 in the assay on Rattus norvegicus [1] and with Rattus norvegicus [2] were 100 mg/kg and greater than 20 mg/kg, respectively.
